Assay [1] has as its target T1, Protein cereblon/Bromodomain-containing protein 4 (Homo sapiens) (UniProt O60885+Q96SW2). Description: PROTAC activity at BRD4/Cereblon in human HCT116 p53-/- cells assessed as decrease in MYC protein expression at 5 to 10 uM for 24 hrs by Western blot analysis. The conditions noted are these: HCT-116, dose 5-10 µM. It is filed as cell-based. Summed up: (§1)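 Eight CRC lines exposed 24 h to PROTAC at 5 or 10 µM (stocks 2 mM in DMSO, diluted in PBS or medium). Lysis in RIPA with protease/phosphatase inhibitors and 2.5 mmol/l DTT; 15 µg protein on 10% SDS-PAGE, semi-dry transfer to nitrocellulose. Anti-BRD4 or anti-MYC at 1:1,000 overnight at 4 °C; GAPDH or β-actin loading control; chemiluminescence.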

The target of assay [2] is T1, Protein cereblon/Bromodomain-containing protein 4 (Homo sapiens). In words: PROTAC activity at BRD4/Cereblon in human LS174T cells assessed as decrease in MYC protein expression at 5 to 10 uM for 24 hrs by Western blot analysis. It is filed as cell-based. The following applies: dose 5-10 µM. The method, boiled down:
as §1

Assay [3] has the same target. In words: PROTAC activity at BRD4/Cereblon in human LS174T cells assessed as BRD4 mRNA level at 500 to 1000 nM for 24 hrs by RT-qPCR analysis. The following applies: dose 500-1000 nM. It is filed as cell-based. Summed up:
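Total RNA from 10^6 cells after 24 h treatment, Trizol-extracted and integrity-checked. 0.7 µg reverse transcribed, then SYBR-type qPCR: 95 °C 5 min, 40 cycles of 95 °C 15 s/60 °C 60 s. Melting curves checked. MYC or BRD4 normalised to PPIA and ACTB by ΔΔCq. At least three experiments; means ± SD.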
Background: Quantitative PCR measures a nucleic acid by following its amplification.

Assay [4] shares this target. Description: PROTAC activity at BRD4/Cereblon in human fibroblast cells assessed as effect on MYC protein expression at 500 to 1000 nM for 24 hrs by Western blot analysis. The assay is classed as cell-based. The conditions noted are these: dose 500-1000 nM. The method, boiled down: (§2)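 Cells treated 24 h across 1 nM–10 µM range (fibroblasts at 500/1000 nM). Immunoblot: RIPA lysate with 2.5 mmol/l DTT, 15 µg per lane on 10% SDS-PAGE, nitrocellulose, 5% milk block 1 h. BRD4 or MYC primary 1:1,000 overnight at 4 °C, HRP secondary 1:10,000 for 60 min; GAPDH/β-actin loading control; ECL detection.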
A general note: Immunoblotting shows a protein as a band on a membrane.

The target is the same in assay [5]. In words: PROTAC activity at BRD4/Cereblon in human LS174T cells assessed as BRD4 protein degradation at 100 to 1000 nM for 24 hrs by Western blot analysis. The conditions noted are these: dose 100-1000 nM. The assay is classed as cell-based. The method, boiled down:
as §2

Assay [6] shares this target. In words: PROTAC activity at BRD4/Cereblon in human COLO 320 cells assessed as decrease in BRD4 protein degradation at 5 to 10 uM for 24 hrs by Western blot analysis. The conditions noted are these: dose 5-10 µM. It is filed as cell-based. Summed up: as §1
The target is the same in assay [7]. In words: PROTAC activity at BRD4/Cereblon in human LS174T cells assessed as BRD4 protein degradation at 1 uM for 2 hrs by Immunofluorescence analysis.
For assay [8] the target is unchanged. In words: PROTAC activity at BRD4/Cereblon in human Caco-2 cells assessed as decrease in BRD4 protein degradation at 5 to 10 uM for 24 hrs by Western blot analysis. The assay is classed as cell-based. The following applies: dose 5-10 µM. Summed up: as §1
Assay [9] addresses T2, von Hippel-Lindau disease tumor suppressor/Bromodomain-containing protein 4 (Homo sapiens) (UniProt O60885+P40337). Description: PROTAC activity at BRD4/VHL E3 ligase in human Caco-2 cells assessed as decrease in MYC protein expression at 5 to 10 uM for 24 hrs by Western blot analysis. It is filed as cell-based. The conditions noted are these: dose 5-10 µM. The method, boiled down: as §1

In assay [10] the target is T2, von Hippel-Lindau disease tumor suppressor/Bromodomain-containing protein 4 (Homo sapiens). Description: PROTAC activity at BRD4/VHL E3 ligase in human LS174T cells assessed as BRD4 protein degradation at 100 to 1000 nM for 24 hrs by Western blot analysis. It is filed as cell-based. The conditions noted are these: dose 100-1000 nM. The method, boiled down:
(§3)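 LS174t cells (RPMI 1640, 10% FCS) were exposed to 1 nM–10 µM for 24 h. Lysates in RIPA with inhibitors and 2.5 mmol/l DTT; 15 µg protein was run on 10% SDS-PAGE and transferred to nitrocellulose. BRD4 or MYC primary antibodies were used at 1:1,000 overnight at 4 °C, HRP secondary 1:10,000, and GAPDH/β-actin as loading control. Detection was by chemiluminescence.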

Assay [11] has the same target. In words: PROTAC activity at BRD4/VHL E3 ligase in human LS174T cells assessed as decrease in MYC protein expression at […] for 24 hrs by Western blot analysis. The assay is classed as cell-based. The method, boiled down:
as §3

The target is the same in assay [12]. In words: PROTAC activity at BRD4/VHL E3 ligase in human HT-29 cells assessed as decrease in MYC protein expression at 5 to 10 uM for 24 hrs by Western blot analysis. The assay is classed as cell-based. The conditions noted are these: dose 5-10 µM. The method, boiled down: as §1
For assay [13] the target is unchanged. Description: PROTAC activity at BRD4/VHL E3 ligase in human LS174T dbet1 resistant cells assessed as MYC mRNA level at 500 to 1000 nM for 24 hrs by RT-qPCR analysis. It is filed as cell-based. The following applies: dose 500-1000 nM. Summed up:
(§4)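 Resistant LS174t cells were derived by four months' exposure to rising dBET1 concentrations, with outgrowing cells expanded. Resistant and parental cells were then treated and analysed for BRD4 and MYC protein by western blot (GAPDH/β-actin control) and for MYC mRNA by qPCR normalised to PPIA/ACTB (ΔΔCq).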

The target is the same in assay [14]. In words: PROTAC activity at BRD4/VHL E3 ligase in human LS174T cells assessed as decrease in BRD4 protein degradation at 5 to 10 uM for 24 hrs by Western blot analysis. The assay is classed as cell-based. The following applies: dose 5-10 µM. The method, boiled down: (§5)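 Eight CRC lines, including LS174t (RPMI 1640) and SW480 (DMEM/HamsF12), all with 10% FCS, were treated with PROTAC at 5 and 10 µM. BRD4 and MYC proteins were detected by immunoblot (RIPA lysate, 15 µg, 10% gel, primary 1:1,000 overnight at 4 °C), with GAPDH/β-actin as loading control.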

Assay [15] has the same target. In words: PROTAC activity at BRD4/VHL E3 ligase in human DLD-1 cells assessed as decrease in MYC protein expression at 5 to 10 uM for 24 hrs by Western blot analysis. The assay is classed as cell-based. The following applies: dose 5-10 µM. Summed up:
as §1

The target is the same in assay [16]. In words: PROTAC activity at BRD4/VHL E3 ligase in human LS174T cells assessed as decrease in MYC protein expression at 5 to 10 uM for 24 hrs by Western blot analysis. It is filed as cell-based. The following applies: dose 5-10 µM. The method, boiled down: as §5
For assay [17] the target is unchanged. Description: PROTAC activity at BRD4/VHL E3 ligase in human LS174T cells assessed as complete BRD4 protein degradation at […] for 24 hrs by Western blot analysis. It is filed as cell-based. The method, boiled down: as §3
For assay [18] the target is unchanged. In words: PROTAC activity at BRD4/VHL E3 ligase in human LS174T dbet1 resistant cells assessed as MYC protein expression at 500 to 1000 nM for 24 hrs by Western blot analysis. The assay is classed as cell-based. The following applies: dose 500-1000 nM. Summed up: as §4
Assay [19] has the same target. In words: PROTAC activity at BRD4/VHL E3 ligase in human SW480 cells assessed as decrease in BRD4 protein degradation at 5 to 10 uM for 24 hrs by Western blot analysis. It is filed as cell-based. The following applies: dose 5-10 µM. The method, boiled down: as §5

Active and inactive are the calls of the source. The rule behind the calls is not given here.

T2 sequence (P40337 whole entry, looked up, other chains not shown): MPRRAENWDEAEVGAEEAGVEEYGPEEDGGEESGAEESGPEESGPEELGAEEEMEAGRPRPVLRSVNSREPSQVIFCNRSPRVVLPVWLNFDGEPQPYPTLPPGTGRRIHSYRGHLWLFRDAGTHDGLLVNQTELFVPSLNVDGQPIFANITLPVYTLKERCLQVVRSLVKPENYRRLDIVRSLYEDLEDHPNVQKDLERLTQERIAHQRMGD
T1 sequence (Q96SW2 whole entry, looked up, other chains not shown): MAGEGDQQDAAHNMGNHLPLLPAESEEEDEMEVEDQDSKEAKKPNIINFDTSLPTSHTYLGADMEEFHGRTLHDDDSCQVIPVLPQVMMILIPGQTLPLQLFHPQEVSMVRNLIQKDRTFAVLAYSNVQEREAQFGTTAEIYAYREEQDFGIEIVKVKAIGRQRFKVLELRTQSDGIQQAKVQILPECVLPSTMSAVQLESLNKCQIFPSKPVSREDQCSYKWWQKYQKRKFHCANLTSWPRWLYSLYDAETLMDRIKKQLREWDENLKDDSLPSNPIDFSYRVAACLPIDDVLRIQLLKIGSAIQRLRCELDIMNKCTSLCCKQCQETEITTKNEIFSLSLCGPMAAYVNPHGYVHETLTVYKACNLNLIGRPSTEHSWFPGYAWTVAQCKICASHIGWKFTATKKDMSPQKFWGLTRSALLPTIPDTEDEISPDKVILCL

For the compound `Cc1sc2c(c1C)C(c1ccc(Cl)cc1)=N[C@@H](CC(=O)NCCCCNC(=O)COc1cccc3c1C(=O)N(C1CCC(=O)NC1=O)C3=O)c1nnc(C)n1-2` (some centres undefined), the result in assay [1], in [2], in assay [6], in assay [7] and in assay [8] was Active. Also, the outcome in [3] and in assay [4] was inactive. In [5], the Activity entry was “Dose-Dependent Effect”.

In the case of `Cc1ncsc1-c1ccc(CNC(=O)[C@@H]2C[C@@H](O)CN2C(=O)[C@@H](NC(=O)COCCOCCOCCNC(=O)C[C@@H]2N=C(c3ccc(Cl)cc3)c3c(sc(C)c3C)-n3c(C)nnc32)C(C)(C)C)cc1`, the outcome in assay [9], in assay [11], in assay [12], in assay [13], in [14] and in [16] was Active. The outcome in assay [17], in assay [18] and in assay [19] was Active. Also, the Activity result in assay [10] was “Dose-Dependent Effect”. For the same compound, in [15], the outcome was inactive.

Values taken from ChEMBL document CHEMBL5712087, “Targeting bromodomain-containing protein 4 (BRD4) inhibits MYC expression in colorectal cancer cells” (Neoplasia, 2019).
